Molecules are shown by their SMILES. Active and inactive are the calls of the source. No cut-off for these calls is given here.

Assay [1] deals with Muscarinic acetylcholine receptor M3 (Cavia porcellus) (UniProt Q8VH26). Nature of the assay: Agonist activity at muscarinic M3 receptor in guinea-pig ileum. The assay is classed as functional, tissue-based. In a few lines:
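Isolated tissues in an organ bath were washed for 30 min, then a cumulative dose–response curve to the compound was built. Contractions were recorded isometrically by force transducer and expressed as % of the maximal control-curve response. Parallel untreated tissues checked sensitivity drift. Values are means ± SEM of four to six independent experiments.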

The target of assay [2] is T1, Muscarinic acetylcholine receptor M1 (Homo sapiens) (UniProt P11229).
T1 sequence (whole entry): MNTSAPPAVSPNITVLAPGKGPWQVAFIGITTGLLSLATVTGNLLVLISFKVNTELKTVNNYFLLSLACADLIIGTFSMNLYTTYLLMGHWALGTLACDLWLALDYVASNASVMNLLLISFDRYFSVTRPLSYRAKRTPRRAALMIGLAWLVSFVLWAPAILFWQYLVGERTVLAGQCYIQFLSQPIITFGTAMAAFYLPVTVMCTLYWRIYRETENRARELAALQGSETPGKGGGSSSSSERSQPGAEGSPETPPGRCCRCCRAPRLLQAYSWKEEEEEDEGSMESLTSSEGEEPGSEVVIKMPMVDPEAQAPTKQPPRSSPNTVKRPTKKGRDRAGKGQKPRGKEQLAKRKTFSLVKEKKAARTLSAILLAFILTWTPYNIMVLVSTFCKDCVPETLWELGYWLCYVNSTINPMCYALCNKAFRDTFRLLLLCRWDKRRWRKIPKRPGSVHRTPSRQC
Nature of the assay: Antagonist activity at muscarinic M1 receptor in rabbit stimulated vas deferens at 10 uM. Type of assay: functional, tissue-based. Particulars: Oryctolagus cuniculus, target entry is the homologue from another species.

Assay [3] concerns the target T2, Muscarinic acetylcholine receptor M4 (Homo sapiens, UniProt P08173).
T2 sequence (P08173 whole entry): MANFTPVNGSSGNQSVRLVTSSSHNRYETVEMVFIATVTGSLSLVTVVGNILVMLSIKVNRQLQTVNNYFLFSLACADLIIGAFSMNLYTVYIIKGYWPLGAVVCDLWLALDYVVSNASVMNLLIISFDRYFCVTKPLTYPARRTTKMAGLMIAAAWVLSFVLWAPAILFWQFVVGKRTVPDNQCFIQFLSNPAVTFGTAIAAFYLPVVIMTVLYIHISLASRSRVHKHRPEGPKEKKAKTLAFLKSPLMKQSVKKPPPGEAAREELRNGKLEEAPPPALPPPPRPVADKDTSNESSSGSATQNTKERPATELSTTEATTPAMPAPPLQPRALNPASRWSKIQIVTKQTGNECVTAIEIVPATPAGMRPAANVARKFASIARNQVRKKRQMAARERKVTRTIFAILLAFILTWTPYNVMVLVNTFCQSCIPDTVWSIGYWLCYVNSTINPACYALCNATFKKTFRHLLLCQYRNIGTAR
Briefly: Agonist activity at human muscarinic M4 receptor expressed in CHO cells. Type of assay: functional, cell-based.

The target of assay [4] is T3, Muscarinic acetylcholine receptor M5 (Homo sapiens) (UniProt P08912).
T3 sequence (whole entry): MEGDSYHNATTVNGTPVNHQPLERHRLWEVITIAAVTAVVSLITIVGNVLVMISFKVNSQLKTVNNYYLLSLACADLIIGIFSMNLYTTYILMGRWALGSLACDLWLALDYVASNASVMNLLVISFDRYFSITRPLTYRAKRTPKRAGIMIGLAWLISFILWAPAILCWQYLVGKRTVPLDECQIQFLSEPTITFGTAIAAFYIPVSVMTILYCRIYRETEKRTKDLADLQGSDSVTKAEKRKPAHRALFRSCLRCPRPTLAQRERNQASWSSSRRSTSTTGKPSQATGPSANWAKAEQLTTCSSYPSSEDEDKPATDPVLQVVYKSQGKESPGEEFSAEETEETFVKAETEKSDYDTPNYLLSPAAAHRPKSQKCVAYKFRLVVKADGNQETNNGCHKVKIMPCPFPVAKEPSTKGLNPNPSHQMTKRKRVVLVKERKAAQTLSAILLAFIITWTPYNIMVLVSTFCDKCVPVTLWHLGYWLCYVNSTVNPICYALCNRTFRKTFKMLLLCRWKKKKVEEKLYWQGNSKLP
Briefly: Agonist activity at human muscarinic M5 receptor expressed in CHO cells. The assay is classed as functional, cell-based.

Assay [5] addresses T1, Muscarinic acetylcholine receptor M1 (Homo sapiens). The note with it: Oryctolagus cuniculus; Vas deferens.
For assay [6], the target named is T4, Muscarinic acetylcholine receptor M2 (Homo sapiens) (UniProt P08172).
T4 sequence (whole entry): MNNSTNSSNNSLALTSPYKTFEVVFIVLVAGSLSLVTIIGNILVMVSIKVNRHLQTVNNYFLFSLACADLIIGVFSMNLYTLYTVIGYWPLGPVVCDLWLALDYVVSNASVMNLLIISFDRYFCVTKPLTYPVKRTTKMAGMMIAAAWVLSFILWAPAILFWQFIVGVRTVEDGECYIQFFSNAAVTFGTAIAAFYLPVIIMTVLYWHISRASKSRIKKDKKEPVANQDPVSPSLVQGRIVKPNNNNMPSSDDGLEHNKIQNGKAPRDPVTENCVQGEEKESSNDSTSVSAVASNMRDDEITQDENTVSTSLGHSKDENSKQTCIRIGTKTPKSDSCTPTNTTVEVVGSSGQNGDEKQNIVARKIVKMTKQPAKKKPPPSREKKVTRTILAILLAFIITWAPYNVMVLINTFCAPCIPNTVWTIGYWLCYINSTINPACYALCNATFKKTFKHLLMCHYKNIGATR
Briefly: Antagonist activity at muscarinic M2 receptor in guinea-pig stimulated left atria at 10 uM. Type of assay: functional. The note with it: Cavia porcellus, target entry is the homologue from another species.

Assay [7] concerns the target Muscarinic acetylcholine receptor M3 (Cavia porcellus) (UniProt Q8VH26). Briefly: Intrinsic activity at muscarinic M3 receptor in guinea-pig ileum assessed as ratio of agonist activity to activity of […]. The assay is classed as functional, tissue-based.
Assay [8] concerns Muscarinic acetylcholine receptor M2 (Cavia porcellus). Briefly: Agonist activity at muscarinic M2 receptor in guinea-pig stimulated left atria.
Assay [9] shares this test system. Nature of the assay: Intrinsic activity at muscarinic M2 receptor in guinea-pig stimulated left atria assessed as ratio of agonist activity to activity of arecaidine propargyl ester. Particulars: […].
The test system of assay [10] is Muscarinic acetylcholine receptor M4 (Cavia porcellus). Nature of the assay: Agonist muscarinic M4 receptor in guinea-pig lung strips.
Assay [11] has the same test system. Nature of the assay: Intrinsic activity at muscarinic M4 receptor in guinea-pig lung strips assessed as ratio of agonist activity to activity of McN-A-343.

Sequence of Muscarinic acetylcholine receptor M3 (Cavia porcellus) (Q8VH26 1-587): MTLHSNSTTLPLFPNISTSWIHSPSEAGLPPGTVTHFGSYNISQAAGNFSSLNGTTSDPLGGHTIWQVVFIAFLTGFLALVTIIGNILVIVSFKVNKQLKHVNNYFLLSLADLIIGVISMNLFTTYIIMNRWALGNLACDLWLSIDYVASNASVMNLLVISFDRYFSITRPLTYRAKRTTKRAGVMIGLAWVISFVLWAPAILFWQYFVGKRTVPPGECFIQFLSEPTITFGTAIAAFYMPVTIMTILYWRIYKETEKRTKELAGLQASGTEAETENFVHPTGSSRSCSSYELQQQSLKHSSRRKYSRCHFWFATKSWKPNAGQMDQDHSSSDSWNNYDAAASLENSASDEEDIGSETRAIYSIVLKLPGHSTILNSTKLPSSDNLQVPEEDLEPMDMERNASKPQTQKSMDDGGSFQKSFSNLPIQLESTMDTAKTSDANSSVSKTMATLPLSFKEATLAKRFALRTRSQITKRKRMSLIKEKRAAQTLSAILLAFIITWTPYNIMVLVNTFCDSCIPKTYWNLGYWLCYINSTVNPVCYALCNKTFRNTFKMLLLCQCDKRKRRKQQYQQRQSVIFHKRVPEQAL

As for `C[C@H]1OC[C@H](C[N+](C)(C)C)O1` (relative stereo), in assay [1], the pD2 was 7.47.

On to `C[C@@H]1COC[C@H](C[N+](C)(C)C)O1`, for which the pKb (usually the negative decadic logarithm of the Kb, by convention in mol/L) in [2] is under 5. The compound also gave a pD2 in assay [1] of 6.53. The EC50 (usually the concentration giving half of the maximal effect) in assay [3] is 25.1 µM. The outcome in assay [4] was inactive.

For the compound `C[C@H]1OC[C@@H](C[N+](C)(C)C)O1` (relative stereo), the pD2 in assay [1] was determined as 7.69.

For `CC1OC(C[N+](C)(C)C)CS1` (racemic), the pD2 came out at 7.75 in [1] and 6.81 in [5].

In assay [1], `C[C@@H]1O[C@H](C[N+](C)(C)C)CS1` registered a pD2 of 8.06.

Turning to `C[C@H]1CSC[C@H](C[N+](C)(C)C)O1` (relative stereo), the pKb in assay [2] and in assay [6] was under 5 throughout. This compound also showed a pD2 in assay [1] of 5.21. The Intrinsic activity in [7] turned out to be 1.

Take `C[C@H]1COC[C@H](C[N+](C)(C)C)O1`: the values for the pD2 in assay [1] and in assay [5] were 6.02 and 5.08, respectively.

As for `CC1COCC(C[N+](C)(C)C)O1` (racemic; form 1) [listing 1 of 2 here], the values for the pD2 in assay [1] and in assay [5] were 7.34 and 5.65, respectively.

For the compound `C[C@H]1COC[C@@H](C[N+](C)(C)C)O1`, the pD2 in assay [1] was 7.65; in [5], 6.78. Also, the EC50 in [3] was 2.82 µM.

In the case of `C[C@H]1CSC[C@@H](C[N+](C)(C)C)O1` (relative stereo), the results for the pD2 in [1], in assay [5] and in assay [8] were 6.46, 4.46 and 6.26, respectively. Also, the Intrinsic activity in assay [7] and in [9] was 1 in each case.

As to `CC1COCC(C[N+](C)(C)C)O1` (racemic; form 1) [listing 2 of 2 here], the response in assay [3] was half-maximal at 2.51 µM (EC50).

In the case of `C[C@H]1O[C@@H](C[N+](C)(C)C)CS1`, in assay [1], the pD2 was 5.82.

Consider `C[C@H]1OCC[C@@H](C[N+](C)(C)C)O1`, for which, in assay [2], the pKb is over 5. The pD2 in assay [1] worked out at 5.73; in assay [10], 6.41; in [8], 5.24. The Intrinsic activity in assay [7], in [11] and in assay [9] was 1 throughout.

On to `CC1COCC(C[N+](C)(C)C)O1` (racemic; form 2), for which the EC50 in [3] was 282 µM.

For the origin of these results see ChEMBL document CHEMBL1144548, “Dioxane and oxathiane nuclei: suitable substructures for muscarinic agonists” (Bioorg Med Chem, 2007).
